Results reported in ChEMBL document CHEMBL1667772 (Bioorg Med Chem Lett, 2011).
Activity calls are given as the source filed them. The calls are words filed in the database; no cut-off is given here.

System: not listed separately
Assay: Oral bioavailability in cynomolgus monkey
Format: ADME, organism-based, Macaca fascicularis
Settings: in vivo

Structure (SMILES) | bioavailability
CC(=O)N1CCC(NC(=O)NC23CC4CC(CC(C4)C2)C3)CC1 [AR9281] | 25%

Target: T1, Bifunctional epoxide hydrolase 2 (Homo sapiens, UniProt P34913)
T1 sequence (P34913 whole entry): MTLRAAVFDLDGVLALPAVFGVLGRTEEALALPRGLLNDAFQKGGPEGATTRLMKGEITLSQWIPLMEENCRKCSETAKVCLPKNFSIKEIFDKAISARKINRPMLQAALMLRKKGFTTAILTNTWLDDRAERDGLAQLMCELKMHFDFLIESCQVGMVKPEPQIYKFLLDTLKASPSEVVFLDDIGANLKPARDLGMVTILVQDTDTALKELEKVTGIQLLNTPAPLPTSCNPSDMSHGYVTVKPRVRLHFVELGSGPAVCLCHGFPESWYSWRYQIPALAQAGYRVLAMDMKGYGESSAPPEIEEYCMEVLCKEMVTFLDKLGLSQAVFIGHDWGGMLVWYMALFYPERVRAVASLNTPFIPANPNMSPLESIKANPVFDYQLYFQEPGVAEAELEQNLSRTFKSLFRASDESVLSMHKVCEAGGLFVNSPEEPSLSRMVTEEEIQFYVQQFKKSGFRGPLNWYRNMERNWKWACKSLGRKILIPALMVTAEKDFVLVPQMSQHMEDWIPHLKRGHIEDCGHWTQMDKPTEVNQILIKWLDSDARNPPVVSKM
Assay: not given
Format: cell-based, HUVEC
Settings: not given

Structure (SMILES) | IC50
CC(=O)N1CCC(NC(=O)NC2CCCCCC2)CC1 | 0.027 µM
CC(=O)N1CCC(NC(=O)NC2CCC(C(C)(C)C)CC2)CC1 (stereo not given) | 0.27 µM
CC(=O)N1CCC(NC(=O)NC2C3CCC2CC3)CC1 (stereo not given) | 0.12 µM
CC(=O)N1CCC(NC(=O)NC2CCC(C)(C)CC2)CC1 | 0.038 µM
O=C(NC1CCCCC1)NC1CCN(C(=O)c2ccccn2)CC1 | 0.067 µM
CC(=O)N1CCC(NC(=O)NC2CC3(C)CCC2CC3)CC1 (stereo not given) | 0.3 µM

Second part, the compound after the results:

IC50 | Structure (SMILES)
0.226 µM | CC(=O)N1CCC(NC(=O)Nc2cccc(C(F)(F)F)c2)CC1
0.0039 µM | CS(=O)(=O)N1CCC(NC(=O)NC23CC4CC(CC(C4)C2)C3)CC1
0.0067 µM | O=C(Nc1ccc(OC(F)(F)F)cc1)NC1CCN(C(=O)c2cccnc2)CC1
0.064 µM | CC(C)S(=O)(=O)N1CCC(NC(=O)Nc2ccc(OC(F)(F)F)cc2)CC1

Target: T2, Cytochrome P450 2B6 (Homo sapiens, UniProt P20813)
T2 sequence (P20813 whole entry): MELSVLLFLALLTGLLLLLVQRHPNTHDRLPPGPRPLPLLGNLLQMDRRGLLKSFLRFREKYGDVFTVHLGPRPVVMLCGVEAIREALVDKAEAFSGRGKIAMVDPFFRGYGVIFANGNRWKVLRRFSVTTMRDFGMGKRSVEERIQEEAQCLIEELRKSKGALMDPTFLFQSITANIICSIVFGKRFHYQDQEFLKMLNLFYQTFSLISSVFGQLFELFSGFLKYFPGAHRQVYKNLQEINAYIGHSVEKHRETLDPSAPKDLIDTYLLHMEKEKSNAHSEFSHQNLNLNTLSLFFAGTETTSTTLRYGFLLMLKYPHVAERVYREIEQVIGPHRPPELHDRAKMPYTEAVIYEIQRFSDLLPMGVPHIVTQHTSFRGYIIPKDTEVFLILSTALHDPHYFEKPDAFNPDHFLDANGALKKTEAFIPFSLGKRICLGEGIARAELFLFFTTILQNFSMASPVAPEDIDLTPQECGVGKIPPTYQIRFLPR
Assay: Inhibition of CYP2B6
Format: ADME
Settings: not given

Structure (SMILES) | inhibition (INH)
CC(=O)N1CCC(NC(=O)NC23CC4CC(CC(C4)C2)C3)CC1 [AR9281] | Not Active

System: Rattus norvegicus
Assay: Antihypertensive activity against AngII-induced hypertension in telemetered rat assessed as decrease in systolic blood pressure at 50 mg/kg, po
Settings: Artery, read-out: INH

Structure (SMILES) | inhibition in vivo at 50 mg/kg
CC(=O)N1CCC(NC(=O)NC23CC4CC(CC(C4)C2)C3)CC1 [AR9281] | 8%

System: Rattus norvegicus
Assay: Antihypertensive activity against spontaneously hypertensive rat assessed as decrease in mean blood pressure at 100 mg/kg, po
Format: functional, organism-based
Parameters: dose 100 mg/kg
Settings: not given

Structure (SMILES) | Activity
CC(=O)N1CCC(NC(=O)NC23CC4CC(CC(C4)C2)C3)CC1 [AR9281] | inactive

Target: Voltage-gated inwardly rectifying potassium channel KCNH2 (Homo sapiens, UniProt Q12809)
Assay: Inhibition of human ERG by patch clamp analysis
Settings: not given
Summary of the method: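 hERG inhibition measured by high-throughput patch clamp; percent inhibition at 30 µM.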

Voltage-gated inwardly rectifying potassium channel KCNH2, sequence (Q12809 whole entry): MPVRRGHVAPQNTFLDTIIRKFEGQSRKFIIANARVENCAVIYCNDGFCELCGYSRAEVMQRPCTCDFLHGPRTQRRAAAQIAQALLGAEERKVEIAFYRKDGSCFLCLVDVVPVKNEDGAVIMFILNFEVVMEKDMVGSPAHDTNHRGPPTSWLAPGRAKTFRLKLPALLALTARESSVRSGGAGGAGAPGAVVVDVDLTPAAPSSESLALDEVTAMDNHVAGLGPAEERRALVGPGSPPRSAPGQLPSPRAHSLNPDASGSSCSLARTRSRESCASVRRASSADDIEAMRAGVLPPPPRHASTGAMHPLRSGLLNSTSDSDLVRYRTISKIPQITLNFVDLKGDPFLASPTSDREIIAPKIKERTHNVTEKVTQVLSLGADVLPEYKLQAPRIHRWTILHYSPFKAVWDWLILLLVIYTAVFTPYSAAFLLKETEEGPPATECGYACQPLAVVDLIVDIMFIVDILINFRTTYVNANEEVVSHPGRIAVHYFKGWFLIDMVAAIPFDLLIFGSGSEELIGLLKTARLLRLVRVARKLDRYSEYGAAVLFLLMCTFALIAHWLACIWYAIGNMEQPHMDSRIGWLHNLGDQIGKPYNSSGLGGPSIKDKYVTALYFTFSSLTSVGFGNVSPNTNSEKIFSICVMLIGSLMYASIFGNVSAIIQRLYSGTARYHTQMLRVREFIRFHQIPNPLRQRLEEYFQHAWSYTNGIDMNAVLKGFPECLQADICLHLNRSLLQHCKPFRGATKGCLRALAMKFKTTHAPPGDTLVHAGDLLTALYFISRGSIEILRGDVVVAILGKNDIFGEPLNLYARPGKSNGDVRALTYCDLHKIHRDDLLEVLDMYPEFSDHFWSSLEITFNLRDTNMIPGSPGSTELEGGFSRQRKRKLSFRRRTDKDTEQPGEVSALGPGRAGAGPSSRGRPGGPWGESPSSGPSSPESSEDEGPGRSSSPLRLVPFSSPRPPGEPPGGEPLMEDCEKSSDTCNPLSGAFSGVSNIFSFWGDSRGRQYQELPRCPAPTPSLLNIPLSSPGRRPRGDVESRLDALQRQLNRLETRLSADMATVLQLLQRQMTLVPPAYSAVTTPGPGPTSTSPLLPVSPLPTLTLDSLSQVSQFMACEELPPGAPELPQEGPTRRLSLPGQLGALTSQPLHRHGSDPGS

Structure (SMILES) | inhibition (INH)
CC(=O)N1CCC(NC(=O)NC2CCCCCC2)CC1 | 9%
CC(=O)N1CCC(NC(=O)NC2CCC(C(C)(C)C)CC2)CC1 (stereo not given) | 7%
CC(=O)N1CCC(NC(=O)Nc2cccc(C(F)(F)F)c2)CC1 | 10%
CS(=O)(=O)N1CCC(NC(=O)NC23CC4CC(CC(C4)C2)C3)CC1 | -2.8%
CC(C)S(=O)(=O)N1CCC(NC(=O)Nc2ccc(C(F)(F)F)cc2)CC1 | 13%
CC(=O)N1CCC(NC(=O)NC23CC4CC(CC(C4)C2)C3)CC1 [AR9281] | < 8%
CC(=O)N1CCC(NC(=O)NC2CCC(C)(C)CC2)CC1 | 0.8%
O=C(NC1CCCCC1)NC1CCN(C(=O)c2ccccn2)CC1 | 3.4%
O=C(Nc1ccc(OC(F)(F)F)cc1)NC1CCN(C(=O)c2cccnc2)CC1 | 57%
CC(C)S(=O)(=O)N1CCC(NC(=O)Nc2ccc(OC(F)(F)F)cc2)CC1 | 11%

Target: T3, Cytochrome P450 1A2 (Homo sapiens, UniProt P05177)
T3 sequence (P05177 whole entry): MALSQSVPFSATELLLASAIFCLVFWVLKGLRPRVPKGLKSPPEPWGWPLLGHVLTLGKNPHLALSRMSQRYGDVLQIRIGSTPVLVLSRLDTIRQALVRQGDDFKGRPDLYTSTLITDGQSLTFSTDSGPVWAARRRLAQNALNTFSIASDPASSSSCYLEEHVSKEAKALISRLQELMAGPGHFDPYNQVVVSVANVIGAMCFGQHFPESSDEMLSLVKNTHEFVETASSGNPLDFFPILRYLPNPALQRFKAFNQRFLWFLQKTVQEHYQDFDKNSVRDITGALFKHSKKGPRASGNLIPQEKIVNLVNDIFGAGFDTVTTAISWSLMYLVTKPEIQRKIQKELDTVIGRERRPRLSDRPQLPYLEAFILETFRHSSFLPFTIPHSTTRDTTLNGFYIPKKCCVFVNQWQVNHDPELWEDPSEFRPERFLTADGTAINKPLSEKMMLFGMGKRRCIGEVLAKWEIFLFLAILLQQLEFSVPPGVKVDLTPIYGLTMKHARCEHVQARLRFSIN
Assay: Inhibition of CYP1A2
Format: ADME
Settings: not given

Structure (SMILES) | inhibition (INH)
CC(=O)N1CCC(NC(=O)NC23CC4CC(CC(C4)C2)C3)CC1 [AR9281] | Not Active

Target: Cytochrome P450 2C19 (Homo sapiens, UniProt P33261)
Assay: Inhibition of CYP2C19
Format: ADME
Settings: not given

Cytochrome P450 2C19, sequence (P33261 whole entry): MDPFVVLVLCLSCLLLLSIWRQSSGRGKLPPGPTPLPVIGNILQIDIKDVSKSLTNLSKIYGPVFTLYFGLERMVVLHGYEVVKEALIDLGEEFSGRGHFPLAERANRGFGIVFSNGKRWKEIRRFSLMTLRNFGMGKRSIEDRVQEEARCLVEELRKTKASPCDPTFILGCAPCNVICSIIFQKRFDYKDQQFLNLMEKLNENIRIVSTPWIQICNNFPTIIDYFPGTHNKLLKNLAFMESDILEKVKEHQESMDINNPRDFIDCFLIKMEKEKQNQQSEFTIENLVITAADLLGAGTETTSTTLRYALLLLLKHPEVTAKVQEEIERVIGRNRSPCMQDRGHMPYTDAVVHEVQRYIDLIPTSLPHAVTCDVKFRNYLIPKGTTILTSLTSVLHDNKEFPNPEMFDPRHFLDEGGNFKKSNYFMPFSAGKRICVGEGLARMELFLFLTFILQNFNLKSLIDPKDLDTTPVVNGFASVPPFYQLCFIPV

Structure (SMILES) | inhibition (INH)
CC(=O)N1CCC(NC(=O)NC23CC4CC(CC(C4)C2)C3)CC1 [AR9281] | Not Active

System: Rattus norvegicus
Assay: Antihypertensive activity against AngII-induced hypertension in telemetered rat assessed as decrease in diastolic blood pressure at 50 mg/kg, po
Format: functional, organism-based
Parameters: dose 50 mg/kg
Settings: Artery
Summary of the method: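 Sprague–Dawley rats made hypertensive by continuous AngII infusion, 65 ng/min. Dosed orally twice daily as a suspension in 0.5% carboxymethylcellulose, 0.1% Tween 80. Systolic and diastolic pressure recorded continuously by telemetry and compared against vehicle control.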

Structure (SMILES) | Activity
CC(=O)N1CCC(NC(=O)NC23CC4CC(CC(C4)C2)C3)CC1 [AR9281] | Active

System: Mus musculus
Assay: Inhibition of soluble epoxide hydrolase in diet induced obese mouse assessed as inhibition of EET hydrolysis at 100 mg/kg, po BID for 12 weeks measured 7 hrs post last dose
Settings: not given

Structure (SMILES) | Activity
CC(=O)N1CCC(NC(=O)NC23CC4CC(CC(C4)C2)C3)CC1 [AR9281] | Active

System: not listed separately
Assay: Oral bioavailability in rat
Format: ADME, organism-based
Settings: in vivo

Structure (SMILES) | bioavailability
CC(=O)N1CCC(NC(=O)NC23CC4CC(CC(C4)C2)C3)CC1 [AR9281] | 100%

Target: Cytochrome P450 2C9 (Homo sapiens, UniProt P11712)
Assay: Inhibition of CYP2C9
Format: ADME
Settings: not given

Cytochrome P450 2C9, sequence (P11712 whole entry): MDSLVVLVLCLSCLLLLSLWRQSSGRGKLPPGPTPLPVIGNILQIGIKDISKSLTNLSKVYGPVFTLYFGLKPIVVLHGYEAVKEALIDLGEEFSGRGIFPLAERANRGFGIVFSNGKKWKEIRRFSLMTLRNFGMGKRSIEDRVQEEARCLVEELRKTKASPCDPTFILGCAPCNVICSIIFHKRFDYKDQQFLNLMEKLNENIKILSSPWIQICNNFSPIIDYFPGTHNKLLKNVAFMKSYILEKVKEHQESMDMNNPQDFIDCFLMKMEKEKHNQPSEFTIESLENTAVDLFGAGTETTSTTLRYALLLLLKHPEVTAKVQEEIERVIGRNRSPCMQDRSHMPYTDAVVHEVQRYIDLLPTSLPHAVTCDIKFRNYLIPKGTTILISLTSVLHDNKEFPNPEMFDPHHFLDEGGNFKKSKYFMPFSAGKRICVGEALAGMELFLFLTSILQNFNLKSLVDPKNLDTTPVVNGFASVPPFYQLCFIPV

Structure (SMILES) | inhibition (INH)
CC(=O)N1CCC(NC(=O)NC23CC4CC(CC(C4)C2)C3)CC1 [AR9281] | Not Active

System: not listed separately
Assay: AUC (24 hrs) in rat at 10 mg/kg, po
Format: ADME, organism-based
Parameters: time < 24 hr, dose 10 mg/kg, route oral
Settings: plasma

Structure (SMILES) | AUC at 24 h
CC(=O)N1CCC(NC(=O)NC2CCCCCC2)CC1 | 7840 ng·h/mL
CC(=O)N1CCC(NC(=O)NC2CCC(C(C)(C)C)CC2)CC1 (stereo not given) | 1780 ng·h/mL
CC(=O)N1CCC(NC(=O)NC23CC4CC(CC(C4)C2)C3)CC1 [AR9281] | 720 ng·h/mL
O=C(NC1CCCCC1)NC1CCN(C(=O)c2ccccn2)CC1 | 8320 ng·h/mL
CC(=O)N1CCC(NC(=O)NC2CC3(C)CCC2CC3)CC1 (stereo not given) | 1480 ng·h/mL

The next lines start with the values.

AUC at 24 h | Structure (SMILES)
19600 ng·h/mL | CC(=O)N1CCC(NC(=O)Nc2cccc(C(F)(F)F)c2)CC1
640 ng·h/mL | CS(=O)(=O)N1CCC(NC(=O)NC23CC4CC(CC(C4)C2)C3)CC1
6850 ng·h/mL | CS(=O)(=O)N1CCC(NC(=O)Nc2ccc(C(F)(F)F)cc2)CC1
5890 ng·h/mL | CC(C)S(=O)(=O)N1CCC(NC(=O)Nc2ccc(C(F)(F)F)cc2)CC1
13100 ng·h/mL | CC(=O)N1CCC(NC(=O)Nc2ccc(C(F)(F)F)cc2)CC1
11300 ng·h/mL | O=C(Nc1ccc(OC(F)(F)F)cc1)NC1CCN(C(=O)c2cccnc2)CC1
7300 ng·h/mL | CC(C)S(=O)(=O)N1CCC(NC(=O)Nc2ccc(OC(F)(F)F)cc2)CC1

Target: T1, Bifunctional epoxide hydrolase 2
Assay: Inhibition of human soluble epoxide hydrolase
Settings: not given

Structure (SMILES) | IC50
CC(=O)N1CCC(NC(=O)NC2CCCCCC2)CC1 | 0.0008 µM
CC(=O)N1CCC(NC(=O)NC2CCC(C(C)(C)C)CC2)CC1 (stereo not given) | 0.013 µM
CC(=O)N1CCC(NC(=O)NC2C3CCC2CC3)CC1 (stereo not given) | 0.014 µM
CC(=O)N1CCC(NC(=O)NC2CCC(C)(C)CC2)CC1 | 0.006 µM
O=C(NC1CCCCC1)NC1CCN(C(=O)c2ccccn2)CC1 | 0.0064 µM
CC(=O)N1CCC(NC(=O)NC23CC4CC(F)(CC(F)(C4)C2)C3)CC1 | 0.058 µM
CC(=O)N1CCC(NC(=O)NC2CC3(C)CCC2CC3)CC1 (stereo not given) | 0.025 µM
CC(=O)N1CCC(NC(=O)NC2CCCCC2)CC1 | 0.029 µM
CC(=O)N1CCC(NC(=O)NC23CC4(F)CC(F)(CC(F)(C4)C2)C3)CC1 | 0.12 µM

Next, values leading:

IC50 | Structure (SMILES)
0.0019 µM | CS(=O)(=O)N1CCC(NC(=O)NC23CC4CC(CC(C4)C2)C3)CC1
0.185 µM | CC(=O)N1CCC(NC(=O)NC2CCC(F)(F)CC2)CC1

System: Mus musculus
Assay: Antidiabetic activity in diet induced obese mouse assessed as reduction in maximal glucose excursion at 100 mg/kg, po BID for 4 weeks
Format: functional, organism-based
Parameters: dose 100 mg/kg
Settings: not given
Summary of the method: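 Male C57BL/6 mice fed 45% fat diet plus high fructose corn syrup (0.42 kcal/mL) for 6 weeks beforehand and throughout. Oral gavage BID for 12 weeks. After 4 weeks, intraperitoneal glucose 2 g/kg given 4 h post-dose.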

Structure (SMILES) | Activity
CC(=O)N1CCC(NC(=O)NC23CC4CC(CC(C4)C2)C3)CC1 [AR9281] | Active

Target: Cytochrome P450 3A4 (Homo sapiens, UniProt P08684)
Assay: Inhibition of CYP3A4
Format: ADME
Settings: not given

Cytochrome P450 3A4, sequence (P08684 whole entry): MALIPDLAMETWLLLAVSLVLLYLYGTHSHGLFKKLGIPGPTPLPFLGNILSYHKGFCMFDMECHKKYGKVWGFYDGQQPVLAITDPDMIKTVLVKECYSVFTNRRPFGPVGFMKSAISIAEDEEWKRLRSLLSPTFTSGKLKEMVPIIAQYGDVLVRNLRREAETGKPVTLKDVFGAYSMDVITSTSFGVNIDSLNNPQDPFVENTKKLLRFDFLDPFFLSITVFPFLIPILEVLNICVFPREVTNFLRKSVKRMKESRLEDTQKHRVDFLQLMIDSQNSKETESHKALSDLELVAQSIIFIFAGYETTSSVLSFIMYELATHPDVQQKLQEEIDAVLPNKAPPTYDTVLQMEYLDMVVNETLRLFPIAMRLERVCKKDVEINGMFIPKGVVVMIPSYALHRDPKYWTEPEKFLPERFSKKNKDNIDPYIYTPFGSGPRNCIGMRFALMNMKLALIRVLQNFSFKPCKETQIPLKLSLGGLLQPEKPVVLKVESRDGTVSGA

Structure (SMILES) | inhibition (INH)
CC(=O)N1CCC(NC(=O)NC23CC4CC(CC(C4)C2)C3)CC1 [AR9281] | Not Active
